From PMC6889762 (Toxicology Reports, 2019)

Columns and labels:
Ferrous ion = assay: Ferrous ion
Outline: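 FeCl2 (0.6 mM stock) added to the test compound solution; iron complex formation measured spectrophotometrically at 522 nm. Chelated Fe2+ % = (1 − As/Ac) × 100, where Ac is the control absorbance. IC50 came from a plot of % against concentration. Triplicate, mean ± SD.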

Fe3+ reducing ability = conditions: for Fe^3+ reducing (absorbance): 20 μg/mL, absorbance at 700 nm
Cu2+ reducing ability = conditions: for Cu^2+ reducing (absorbance): 20 μg/mL, absorbance at 450 nm; for Cu^2+ ions reducing ability (absorbance): running text: at 30 μg/mL concentration, 450 nm
Outline: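 CUPRAC assay: CuCl2 (10 mM stock), neocuproine (7.5 mM stock) and 1.0 M acetate buffer were added to the test compound (10−30 μg/mL). The mixture was made up with deionized water, tubes were closed and left at room temperature, and absorbance was read at 450 nm. Higher absorbance means greater reducing ability. Triplicate runs, mean ± SD.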

[1] = Fe3+-TPTZ reducing ability; conditions: for Fe^3+-TPTZ reducing (absorbance): 20 μg/mL, absorbance at 593 nm
DPPH radical scavenging = assay: DPPH radical scavenging
Outline: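 Ethanolic DPPH (0.1 mM stock) added to the test compound in ethanol (10−30 μg/mL). Incubated 30 min in the dark, absorbance read at 517 nm. Scavenging % = (1 − As/Ac) × 100. IC50 was obtained by plotting % against concentration. Triplicate analyses, mean ± SD.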

[2] = ABTS radical cation scavenging
Outline: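 Radical cation generated from 2.0 mM ABTS in deionized water with 2.3 mM K2S2O8, then diluted with pH 7.4 buffer to absorbance 0.750 ± 0.025. Test compound (10−30 μg/mL) mixed with the radical solution; residual absorbance read at 734 nm. Scavenging % = (1 − As/Ac) × 100. IC50 was taken from a plot of % against concentration. Triplicate runs, mean ± SD.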

[3] = DMPD radical cation scavenging
Outline: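 DMPD solution (0.1 M stock) added to 0.1 M acetate buffer, pH 5.3, containing the test compound (10−30 μg/mL). FeCl3 (50 mM stock) was then added and absorbance measured at 505 nm. Scavenging % = (1 − As/Ac) × 100. IC50 was read from a plot of % against concentration. Triplicate, mean ± SD.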

[4] = Superoxide anion radical scavenging
Outline: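 Superoxide generated in a methionine–riboflavin system under illumination and detected by NBT reduction at 560 nm. Scavenging % = (1 − As/Ac) × 100 against a compound-free control. IC50 was estimated from a plot of % against test compound concentration. Triplicate, mean ± SD.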

[5] = molecular target: acetylcholinesterase (AChE) (Electrophorus electricus, UniProt O42275); assay: AChE inhibition; format: biochemical, Electric eel
[6] = molecular target: butyrylcholinesterase (BChE) (Equus caballus, UniProt P81908); assay: biochemical; set-up: species or system equine
butyrylcholinesterase (BChE), sequence (P81908 whole entry): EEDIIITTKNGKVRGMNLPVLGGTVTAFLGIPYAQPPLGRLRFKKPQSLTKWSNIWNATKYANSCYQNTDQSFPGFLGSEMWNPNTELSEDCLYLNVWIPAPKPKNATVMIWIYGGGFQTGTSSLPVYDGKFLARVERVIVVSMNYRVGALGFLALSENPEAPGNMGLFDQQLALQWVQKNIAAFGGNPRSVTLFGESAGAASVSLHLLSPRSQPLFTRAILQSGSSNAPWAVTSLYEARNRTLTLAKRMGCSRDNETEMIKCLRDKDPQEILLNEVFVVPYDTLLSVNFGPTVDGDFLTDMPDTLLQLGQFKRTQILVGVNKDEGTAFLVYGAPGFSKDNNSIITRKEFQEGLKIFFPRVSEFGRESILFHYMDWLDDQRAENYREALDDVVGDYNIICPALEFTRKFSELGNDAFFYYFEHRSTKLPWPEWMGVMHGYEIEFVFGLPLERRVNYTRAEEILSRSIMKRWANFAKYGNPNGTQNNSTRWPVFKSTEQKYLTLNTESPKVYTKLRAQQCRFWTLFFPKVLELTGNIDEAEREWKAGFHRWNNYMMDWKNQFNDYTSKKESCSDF

acetylcholinesterase (AChE), sequence (O42275 24-633): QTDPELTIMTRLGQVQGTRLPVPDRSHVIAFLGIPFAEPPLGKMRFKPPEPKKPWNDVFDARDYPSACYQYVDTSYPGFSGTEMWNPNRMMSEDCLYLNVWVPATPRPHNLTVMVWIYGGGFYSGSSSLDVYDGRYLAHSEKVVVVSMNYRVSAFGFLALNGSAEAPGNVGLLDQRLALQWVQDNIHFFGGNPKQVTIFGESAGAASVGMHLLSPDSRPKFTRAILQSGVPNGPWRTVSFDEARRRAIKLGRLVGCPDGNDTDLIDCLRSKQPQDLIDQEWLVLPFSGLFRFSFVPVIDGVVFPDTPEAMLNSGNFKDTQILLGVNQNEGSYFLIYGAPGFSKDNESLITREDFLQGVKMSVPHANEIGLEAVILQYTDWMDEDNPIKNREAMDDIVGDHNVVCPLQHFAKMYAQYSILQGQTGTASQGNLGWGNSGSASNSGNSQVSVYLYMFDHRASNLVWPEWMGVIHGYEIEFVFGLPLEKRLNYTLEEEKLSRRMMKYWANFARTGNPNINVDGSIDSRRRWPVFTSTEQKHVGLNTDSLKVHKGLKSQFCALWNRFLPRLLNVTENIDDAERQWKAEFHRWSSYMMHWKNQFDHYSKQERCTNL

Compound | Metal chelating (Fe^2+) IC50 (Ferrous ion) [µg/mL] | Fe^3+ reducing (absorbance) (Fe3+ reducing ability) | Cu^2+ reducing (absorbance) (Cu2+ reducing ability) | Cu^2+ ions reducing ability (absorbance) (Cu2+ reducing ability) | Fe^3+-TPTZ reducing (absorbance) [1] | DPPH· scavenging IC50 (DPPH radical scavenging) [µg/mL] | ABTS^•+ scavenging IC50 [2] [µg/mL] | DMPD^•+ scavenging IC50 [3] [µg/mL] | O2^•− scavenging IC50 [4] [µg/mL] | Fe^3+ reducing ability (absorbance) (Fe3+ reducing ability; concentration not given, 700 nm) | FRAP effects (absorbance) ([1]; concentration not given, 593 nm) | IC50 [5] [nM] | Ki [5] [nM] | IC50 [6] [nM] | DMPD^•+ scavenging activity [3]
O=C(O)CN(CCN(CC(=O)O)CC(=O)O)CC(=O)O [EDTA] | 6.24 |  |  |  |  |  |  |  |  |  |  |  |  |  | 
Cc1c(C)c2c(c(C)c1O)CCC(C)(C(=O)O)O2 (stereo not drawn) [Trolox, trolox] | 8.05 | 1.148 | 0.825 | 0.825 | 1.973 | 8.01 | 4.30 | 22.35 | 30.13 |  |  |  |  |  | 
CC(=O)c1c(O)c(C)c(O)c2c1OC1=CC(=O)C(C(C)=O)C(=O)C12C (stereo not drawn) [Usnic acid] | 18.68 | 0.278 | 0.277 | 0.277 | 1.293 | 49.50 | 10.41 | 33.00 | 20.38 | 0.278 | 1.293 | 1.27 | 0.239 | 3.4 | 
Cc1c(C)c2c(c(C)c1O)CC[C@@](C)(CCC[C@H](C)CCC[C@H](C)CCCC(C)C)O2 [α-Tocopherol, α-tocopherol] | 27.72 | 0.802 | 0.564 | 0.564 | 1.473 | 9.76 | 5.02 |  | 21.01 |  |  |  |  |  | did not demonstrate scavenging activity
